Data on two molecules can be found in ChEMBL document CHEMBL5042469, “Unique Molecular Interaction with the Histone Deacetylase 6 Catalytic Tunnel: Crystallographic and Biological Characterization of a Model Chemotype” (J Med Chem, 2021).

Calls of active or inactive are those of the source. The calls are words filed in the database; no cut-off is given here.

Series [1] in a line: Stability in mouse plasma assessed as compound remaining measured after 30 mins. The following applies: read-out: Stability. The series is classed as ADME, cell-free.
Another series has as its target Histone deacetylase 7 (Homo sapiens, UniProt Q8WUI4). Put plainly: Inhibition of full length human HDAC7 using FAM-labeled acetylated peptide as substrate by electrophoretic mobility shift assay. Put shortly: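 Full-length human HDAC isoform enzymatic assay by electrophoretic mobility shift, using a FAM-labelled acetylated peptide substrate. […] Values are the mean of duplicate experiments with 95% confidence intervals.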
(In EMSA bound probe runs differently from free probe, usually more slowly.)

Series [2] concerns the target T1, Protein deacetylase HDAC6 (Homo sapiens, UniProt Q9UBN7).
T1 sequence (Q9UBN7 whole entry): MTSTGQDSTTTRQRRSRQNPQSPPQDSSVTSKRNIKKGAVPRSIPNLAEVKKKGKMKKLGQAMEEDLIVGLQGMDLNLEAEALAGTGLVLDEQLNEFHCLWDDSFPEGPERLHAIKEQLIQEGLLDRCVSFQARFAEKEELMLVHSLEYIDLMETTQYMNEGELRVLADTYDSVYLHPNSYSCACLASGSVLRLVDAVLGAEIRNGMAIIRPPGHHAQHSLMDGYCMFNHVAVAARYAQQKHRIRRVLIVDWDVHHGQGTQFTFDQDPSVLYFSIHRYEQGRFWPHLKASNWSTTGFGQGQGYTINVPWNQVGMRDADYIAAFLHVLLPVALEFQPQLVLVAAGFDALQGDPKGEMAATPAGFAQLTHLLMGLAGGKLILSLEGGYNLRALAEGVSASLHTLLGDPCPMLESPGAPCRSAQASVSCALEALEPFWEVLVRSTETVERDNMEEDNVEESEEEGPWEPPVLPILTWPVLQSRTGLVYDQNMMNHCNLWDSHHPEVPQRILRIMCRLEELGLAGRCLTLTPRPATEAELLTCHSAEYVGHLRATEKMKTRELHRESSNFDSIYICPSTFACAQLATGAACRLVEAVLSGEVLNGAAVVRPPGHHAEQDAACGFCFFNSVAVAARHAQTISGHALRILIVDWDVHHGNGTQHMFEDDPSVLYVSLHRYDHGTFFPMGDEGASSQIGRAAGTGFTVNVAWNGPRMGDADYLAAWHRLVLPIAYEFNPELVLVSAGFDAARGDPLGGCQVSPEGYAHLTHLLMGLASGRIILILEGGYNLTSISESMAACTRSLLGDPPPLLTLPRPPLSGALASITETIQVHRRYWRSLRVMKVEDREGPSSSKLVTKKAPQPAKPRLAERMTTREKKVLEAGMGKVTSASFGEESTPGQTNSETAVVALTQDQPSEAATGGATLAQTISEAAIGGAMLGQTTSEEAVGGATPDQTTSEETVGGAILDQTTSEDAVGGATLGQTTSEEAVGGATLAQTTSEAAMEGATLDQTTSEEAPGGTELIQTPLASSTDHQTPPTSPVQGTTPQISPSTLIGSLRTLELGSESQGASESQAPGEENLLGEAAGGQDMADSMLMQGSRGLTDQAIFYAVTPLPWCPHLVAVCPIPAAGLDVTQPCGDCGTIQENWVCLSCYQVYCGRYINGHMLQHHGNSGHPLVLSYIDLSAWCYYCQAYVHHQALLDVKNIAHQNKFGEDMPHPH
Nature of the series: Binding affinity to human HDAC6 by jump dilution assay.

In series [3] the test system is MV4-11. Put plainly: Induction of apoptosis in human MV4-11 cells assessed as viable cells at 2 uM incubated for 15 mins by Annexin-V/FITC staining based FACS analysis (reference value: 35.53%). The following applies: MV4-11, 0.25 h, read-out: Activity. The series is classed as functional. Put shortly:
(§1)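 MV4-11 cells were dosed, then washed twice in cold PBS and resuspended in binding buffer at 1×10^6 cells/mL. Cells were stained with FITC-annexin V and propidium iodide for 15 min in the dark, diluted with binding buffer and analysed by flow cytometry within 1 h. Quadrants: LL viable, LR early apoptotic, UR late apoptotic. Duplicate experiments averaged; DMSO control.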
For orientation: In flow cytometry, cells or beads pass a laser one at a time.

For series [4], the system named is MV4-11. Nature of the series: Induction of apoptosis in human MV4-11 cells assessed as early apoptotic cells at 0.25 uM incubated for 15 mins by Annexin-V/FITC staining based FACS analysis (reference value: 0.70%). Format: functional. Put shortly:
as §1

In series [5] the test system is MV4-11. Nature of the series: Induction of apoptosis in human MV4-11 cells assessed as early apoptotic cells at 2 uM incubated for 15 mins by Annexin-V/FITC staining based FACS analysis (reference value: 0.70%). The series is classed as functional. The following applies: 0.25 h. Put shortly:
as §1

The subject of series [6] is MV4-11. Put plainly: Induction of apoptosis in human MV4-11 cells assessed as late apoptotic cells at 2 uM incubated for 15 mins by Annexin-V/FITC staining based FACS analysis (reference value: 4.17%). The following applies: 0.25 h. Format: functional. Put shortly: as §1
The subject of series [7] is MV4-11. Put plainly: Induction of ROS generation in human MV4-11 cells at 10 uM measured over 4 hrs by DCFDA staning based spectrophotometric analysis. The series is classed as functional, cell-based. A digest of the protocol:
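MV4-11 cells were washed once in PBS and loaded with DCFDA (33 μM) for 30 min at 37 °C in the dark. Cells were then washed, resuspended in supplemental buffer and dosed with compound. Fluorescence (Ex/Em 485/535) was followed for up to 4 h against a DMSO control.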

Series [8] in a line: Stability in mouse plasma measured assessed as compound remaining after 60 mins. The following applies: read-out: Stability. Format: ADME, cell-free.
A short description of series [9]: Half life in mouse plasma incubated for 1 hr. Format: ADME, cell-free. A digest of the protocol:
(§2)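 Compound was incubated in mouse plasma or in pooled human whole blood. […] Triplicate studies, averaged.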

Series [10] can be described thus: Half life in human whole blood incubated for 1 hr. The series is classed as ADME, tissue-based. A digest of the protocol:
as §2

Series [11] in a line: Cmax in Balb/c mouse at 50 mg/kg, ip by LC-MS/MS analysis. Format: ADME, organism-based. More on the design: route intraperitoneal, dose 50 mg/kg. The following applies: in vivo. Put shortly: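 Male BALB/c mice received a single intraperitoneal dose from a 50 mg/mL solution in 5% DMSO, 30% PEG400, 1% Tween80 and 64% saline. Blood was collected at several time points and the compound quantified by triple-quadrupole LC-MS/MS.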

A short description of series [12]: Kinetic solubility in pH 7.4 PBS buffer assessed as saturation concentration by HPLC analysis. The series is classed as physicochemical.
The test system of series [13] is MV4-11. Put plainly: Induction of apoptosis in human MV4-11 cells assessed as viable cells at 0.50 uM incubated for 15 mins by Annexin-V/FITC staining based FACS analysis (reference value: 84.58%). The series is classed as functional. The following applies: MV4-11, 0.25 h, read-out: Activity. A digest of the protocol: as §1
Series [14] concerns MV4-11. Nature of the series: Induction of apoptosis in human MV4-11 cells assessed as viable cells at 1 uM incubated for 15 mins by Annexin-V/FITC staining based FACS analysis (reference value: 84.58%). The following applies: MV4-11, 0.25 h, read-out: Activity. The series is classed as functional. A digest of the protocol:
as §1

In series [15] the test system is MV4-11. Put plainly: Induction of apoptosis in human MV4-11 cells assessed as viable cells at 4 uM incubated for 15 mins by Annexin-V/FITC staining based FACS analysis (reference value: 84.58%). The following applies: MV4-11, 0.25 h, read-out: Activity. The series is classed as functional. Put shortly: as §1
Series [16] concerns MV4-11. Put plainly: Induction of apoptosis in human MV4-11 cells assessed as early apoptotic cells at 0.25 uM incubated for 15 mins by Annexin-V/FITC staining based FACS analysis (reference value: 7.28%). The series is classed as functional. A digest of the protocol:
as §1

Series [17] deals with MV4-11. Nature of the series: Induction of apoptosis in human MV4-11 cells assessed as early apoptotic cells at 2 uM incubated for 15 mins by Annexin-V/FITC staining based FACS analysis (reference value: 7.28%). Format: functional. The following applies: 0.25 h. Put shortly: as §1
Series [18] has as its system MV4-11. Put plainly: Induction of apoptosis in human MV4-11 cells assessed as late apoptotic cells at 2 uM incubated for 15 mins by Annexin-V/FITC staining based FACS analysis (reference value: 4.36%). Format: functional. The following applies: 0.25 h. A digest of the protocol: as §1

Chain of Histone deacetylase 7 (Q8WUI4 whole entry, canonical isoform): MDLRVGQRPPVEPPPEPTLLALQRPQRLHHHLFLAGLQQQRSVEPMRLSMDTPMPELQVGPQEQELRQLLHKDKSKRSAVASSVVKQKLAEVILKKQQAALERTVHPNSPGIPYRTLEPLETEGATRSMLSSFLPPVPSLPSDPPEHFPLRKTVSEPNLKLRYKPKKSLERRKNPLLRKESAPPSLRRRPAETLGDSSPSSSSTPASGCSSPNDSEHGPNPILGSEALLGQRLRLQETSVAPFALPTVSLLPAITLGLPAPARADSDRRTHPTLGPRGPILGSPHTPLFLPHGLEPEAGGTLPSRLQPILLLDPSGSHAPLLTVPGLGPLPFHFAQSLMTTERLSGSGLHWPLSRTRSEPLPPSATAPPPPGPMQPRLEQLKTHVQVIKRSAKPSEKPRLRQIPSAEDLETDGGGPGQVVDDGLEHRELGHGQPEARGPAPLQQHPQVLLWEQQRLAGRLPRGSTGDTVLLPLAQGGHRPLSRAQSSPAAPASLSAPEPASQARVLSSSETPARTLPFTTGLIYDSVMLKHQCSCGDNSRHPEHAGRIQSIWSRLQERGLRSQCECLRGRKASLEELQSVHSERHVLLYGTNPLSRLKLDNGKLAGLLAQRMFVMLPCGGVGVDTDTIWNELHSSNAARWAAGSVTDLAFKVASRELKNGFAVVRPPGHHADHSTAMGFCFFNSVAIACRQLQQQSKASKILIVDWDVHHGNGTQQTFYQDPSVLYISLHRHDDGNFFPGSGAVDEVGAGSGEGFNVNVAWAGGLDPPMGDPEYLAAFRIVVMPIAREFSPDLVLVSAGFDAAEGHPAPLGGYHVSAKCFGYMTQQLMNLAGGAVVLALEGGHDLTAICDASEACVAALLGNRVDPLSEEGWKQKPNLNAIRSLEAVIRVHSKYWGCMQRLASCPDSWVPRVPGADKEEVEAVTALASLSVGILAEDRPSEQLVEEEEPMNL

For `O=C(NO)c1ccc(CN(Cc2cccnc2)S(=O)(=O)c2cc(F)c(F)c(F)c2F)cc1`, the remaining at 0.5 h in series [1] was 79.8%. At Histone deacetylase 7, the IC50 was determined as 7.29 µM. In series [2], this molecule yielded a Ki of 0.0007 µM. The viability at 2 µM in the series on MV4-11 [3] came out at 9.59%. Also, the Activity in the series on MV4-11 [4] is 0.94%; in the series on MV4-11 [5], 2.45%; in the series on MV4-11 [6], 15.44%. Moreover, in the series with MV4-11 [7], the outcome was Active. In addition, the remaining at 1 h in series [8] was 68%. Besides, the results for the t1/2 in series [9] and in series [10] were 1.83 h and 1.8 h, respectively. Also, in [11], the Cmax turned out to be 95.1 ng/mL. In [12], the Kinetic_solubility turned out to be 161.5 µM.
With `O=C(CCCCCCNC(=O)c1cnc(N(c2ccccc2)c2ccccc2Cl)nc1)NO` [CITARINOSTAT], the viability at 0.5 µM in the series with MV4-11 [13] was 81.4%. Moreover, the viability at 1 µM in the series on MV4-11 [14] amounted to 68.4%. Moreover, in the series on MV4-11 [15], the viability at 4 µM amounted to 40.9%. Moreover, the Activity with MV4-11 [16] is reported as 7.93%; in the series on MV4-11 [17], 27.95%; in the series on MV4-11 [18], 13.33%.

As a reminder, the IC50 is the point on the concentration scale where inhibition reaches its midpoint. By Ki is commonly meant the dissociation constant of the complex between target and ligand, obtained from inhibition or displacement. For orientation: Cmax means the highest concentration seen after dosing.
